Holding throughout (format): functional
For assay [1], the species on record is Homo sapiens. Description: In vitro facile oxidative conversion to the corresponding quaternary derivative 5a in heparinized human whole blood.
The species entered for assay [2] is Homo sapiens. Put plainly: In vitro facile oxidative conversion to the corresponding quaternary derivative 5a in fresh human plasma. The method in brief: (§1)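 Dihydro derivative in methanol (0.2 mL of 6.25 × 10⁻⁴ M) diluted to 10 mL with 20% fresh human plasma in phosphate buffer pH 7.4. Held at 37 °C with UV scans 400–250 nm every 10 min for 2 h against a plasma/methanol reference. Oxidation to the pyridinium salt followed by loss at ~350 nm and gain at 262 nm. First-order k and t1/2 derived.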

For assay [3], the species on record is Homo sapiens. Description: Half life during the site specific conversion to the quaternary derivative 5a in heparinized human whole blood was determined.
Assay [4] is filed under the species Rattus norvegicus. Description: Half life during the site specific conversion to the quaternary derivative 5a in rat liver homogenate was determined. The method in brief: (§2)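 Sprague-Dawley rat liver (5.0 g) homogenized in 50 mL phosphate buffer pH 7.4, centrifuged, heated 50 °C for 5 min, recentrifuged, and diluted to 250 mL (2%). Dihydro derivative (0.2 mL of 6.25 × 10⁻⁴ M in methanol) diluted to 10 mL with homogenate. UV scans at 37 °C from 400 to 250 nm every 5 min for 1 h against a homogenate/methanol reference. First-order k and t1/2 derived.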

The species named for assay [5] is Rattus norvegicus. Description: Half life during the site specific conversion to the quaternary derivative 5a in rat brain homogenate was determined. The method in brief:
(§3)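 Rat brain (2.0 g) homogenized in 10 mL phosphate buffer pH 7.4, centrifuged, heated 50 °C for 5 min, recentrifuged, and diluted to 100 mL (2%). To 10 mL was added 0.2 mL of 6.25 × 10⁻⁴ M methanolic dihydro derivative. First-order k and t1/2 derived.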

The species entered for assay [6] is Rattus norvegicus. Description: In vitro facile oxidative conversion to the corresponding quaternary derivative 5a in rat liver homogenate. The procedure, abridged:
as §2

The species entered for assay [7] is Homo sapiens. Description: Half life during the site specific conversion to the quaternary derivative 5a in fresh human plasma was determined. The procedure, abridged: as §1
The species entered for assay [8] is Rattus norvegicus. Description: In vitro facile oxidative conversion to the corresponding quaternary derivative 5a in rat brain homogenate. The method in brief:
as §3

The values that follow come from ChEMBL document CHEMBL1122498, “Improved delivery through biological membranes. 11. A redox chemical drug-delivery system and its use for brain-specific delivery of phenylethylamine” (1983).

`O=C(NCCc1ccccc1)C1=CN(Cc2ccccc2)C=CC1`: the Activity is 4.74 10e-4 K s-1 in the assay listed under Homo sapiens [1], 0.74 10e-4 K s-1 in the assay listed under Homo sapiens [2], 7.5 10e-4 K s-1 in the assay listed under Rattus norvegicus [6] and 2.1 10e-4 K s-1 in the assay listed under Rattus norvegicus [8]. The T1/2 was found to be 24.4 min in the assay listed under Homo sapiens [3], 15.3 min in the assay filed under Rattus norvegicus [4], 55 min in the assay listed under Rattus norvegicus [5] and 156 min in the assay listed under Homo sapiens [7].
With `CCOC(=O)C1=CN(C)C=C(C(=O)NCCc2ccccc2)C1`, the Activity in the assay filed under Homo sapiens [1] is 1.13 10e-4 K s-1; in the assay listed under Rattus norvegicus [8], 0.174 10e-4 K s-1. In addition, the T1/2 is 70.2 min in the assay listed under Homo sapiens [3] and 666 min in the assay listed under Rattus norvegicus [5].
On the same counts, the results for `CN1C=C(C(=O)NCCc2ccccc2)CC(C(=O)NCCc2ccccc2)=C1` are 0.494 10e-4 K s-1, 0.084 10e-4 K s-1, 234 min and 1370 min.
For the molecule `CN1C=CCC(C(=O)NCCc2ccccc2)=C1`, the Activity was 8.4 10e-4 K s-1 in the assay filed under Homo sapiens [1], 1.8 10e-4 K s-1 in the assay listed under Homo sapiens [2], 8.13 10e-4 K s-1 in the assay listed under Rattus norvegicus [6] and 4.12 10e-4 K s-1 in the assay filed under Rattus norvegicus [8]. Besides, the T1/2 in the assay filed under Homo sapiens [3] worked out at 13.7 min; in the assay filed under Rattus norvegicus [4], 14.4 min; in the assay filed under Rattus norvegicus [5], 28.2 min; in the assay filed under Homo sapiens [7], 64.2 min.
